ChEMBL document CHEMBL3822380, “Simple avarone mimetics as selective agents against multidrug resistant cancer cells” (Eur J Med Chem, 2016)
Converted amounts (≈) assume the structure as drawn. The source made the active and inactive calls.

Assays:
[1] = tested on: Micrococcus luteus; test: Antibacterial activity against Micrococcus luteus ATCC 4698 by broth microdilution method; type: functional; conditions: NCTC 2665
Method in brief: (§1)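 Broth microdilution per NCCLS. Compounds dissolved in DMSO as 10 mg/mL stock, diluted in Mueller Hinton broth (bacteria) or Sabouraud dextrose broth (fungi). Amikacin served as the positive control for bacteria and nystatin for fungi.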

[2] = tested on: Clostridium sporogenes; test: Antibacterial activity against Clostridium sporogenes ATCC 19404 by broth microdilution method; type: functional; method in brief: as §1
[3] = tested on: Escherichia coli; test: Antibacterial activity against Escherichia coli ATCC 25922 by broth microdilution method; type: functional; method in brief: as §1
[4] = tested on: Proteus hauseri; test: Antibacterial activity against Proteus hauseri ATCC 13315 by broth microdilution method; type: functional; method in brief: as §1
[5] = tested on: Salmonella enteritidis; test: Antibacterial activity against Salmonella enterica subsp. enterica serovar Enteritidis ATCC 13076 by broth microdilution method; type: functional; method in brief: as §1
[6] = tested on: Pseudomonas aeruginosa; test: Antibacterial activity against Pseudomonas aeruginosa ATCC 9027 by broth microdilution method; type: functional; method in brief: as §1
[7] = tested on: Candida albicans; test: Antifungal activity against Candida albicans ATCC 10231 by broth microdilution method; type: functional; method in brief: as §1
[8] = tested on: Saccharomyces cerevisiae; test: Antifungal activity against Saccharomyces cerevisiae ATCC 9763 by broth microdilution method; type: functional; method in brief: as §1
[9] = tested on: Aspergillus brasiliensis; test: Antifungal activity against Aspergillus brasiliensis ATCC 16404 by broth microdilution method; type: functional; method in brief: as §1
[10] = tested on: NCI-H460; test: Induction of apoptosis in human NCI-H460 cells assessed as live cells at 25 uM after 72 hrs by annexin-V/propidium iodide staining-based flow cytometric analysis (reference value: 98.3%); type: functional
[11] = tested on: NCI-H460; test: Induction of apoptosis in human NCI-H460 cells assessed as early apoptotic cells at 25 uM after 72 hrs by annexin-V/propidium iodide staining-based flow cytometric analysis (reference value: 0.3%); type: functional
[12] = tested on: NCI-H460; test: Induction of apoptosis in human NCI-H460 cells assessed as late apoptotic/necrotic cells at 25 uM after 72 hrs by annexin-V/propidium iodide staining-based flow cytometric analysis (reference value: 0.2%); type: functional
[13] = tested on: NCI-H460; test: Induction of apoptosis in human NCI-H460 cells assessed as dead cells at 25 uM after 72 hrs by annexin-V/propidium iodide staining-based flow cytometric analysis (reference value: 1.2%); type: functional
[14] = tested on: NCI-H460; test: Induction of apoptosis in multidrug resistant human NCI-H460 cells assessed as live cells at 25 uM after 72 hrs by annexin-V/propidium iodide staining-based flow cytometric analysis (reference value: 96.4%); type: functional
[15] = tested on: NCI-H460; test: Induction of apoptosis in multidrug resistant human NCI-H460 cells assessed as early apoptotic cells at 25 uM after 72 hrs by annexin-V/propidium iodide staining-based flow cytometric analysis (reference value: 1.1%); type: functional
[16] = tested on: NCI-H460; test: Induction of apoptosis in multidrug resistant human NCI-H460 cells assessed as late apoptotic/necrotic cells at 25 uM after 72 hrs by annexin-V/propidium iodide staining-based flow cytometric analysis (reference value: 1%); type: functional
[17] = tested on: NCI-H460; test: Induction of apoptosis in multidrug resistant human NCI-H460 cells assessed as dead cells at 25 uM after 72 hrs by annexin-V/propidium iodide staining-based flow cytometric analysis (reference value: 1.5%); type: functional
[18] = Induction of apoptosis in human HaCaT cells assessed as live cells at 25 uM after 72 hrs by annexin-V/propidium iodide staining-based flow cytometric analysis (reference value: 96.8%); type: cell-based; conditions: read-out: Activity
[19] = tested on: HaCaT; test: Induction of apoptosis in human HaCaT cells assessed as early apoptotic cells at 25 uM after 72 hrs by annexin-V/propidium iodide staining-based flow cytometric analysis (reference value: 0.2%); type: cell-based
[20] = tested on: HaCaT; test: Induction of apoptosis in human HaCaT cells assessed as late apoptotic/necrotic cells at 25 uM after 72 hrs by annexin-V/propidium iodide staining-based flow cytometric analysis (reference value: 0.2%); type: cell-based
[21] = tested on: HaCaT; test: Induction of apoptosis in human HaCaT cells assessed as dead cells at 25 uM after 72 hrs by annexin-V/propidium iodide staining-based flow cytometric analysis (reference value: 2.8%); type: cell-based
[22] = tested on: Kocuria rhizophila; test: Antibacterial activity against Kocuria rhizophila ATCC 9341 by broth microdilution method; type: functional; conditions: DC2201; method in brief: as §1
[23] = tested on: NCI-H460; test: Cytotoxicity against human NCI-H460 cells after 72 hrs by MTT assay; type: functional, cell-based; conditions: NCI-H460, 72 h
Method in brief: (§2)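 Seeding in 96-well plates at 1000 (NCI-H460), 2000 (NCI-H460/R) or 4000 (HaCaT) cells/well, treated after 24 h for 72 h. MTT at 0.4 mg/mL final, 4 h at 37 °C. Formazan dissolved in DMSO, absorbance read at 540 nm. Inhibition % = (1 − A treated/A untreated)×100. IC30 and IC50 obtained by linear regression.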

[24] = tested on: NCI-H460; test: Cytotoxicity against multidrug resistant human NCI-H460 cells after 72 hrs by MTT assay; type: functional, cell-based; conditions: NCI-H460, 72 h; method in brief: as §2
[25] = tested on: HaCaT; test: Cytotoxicity against human HaCaT cells after 72 hrs by MTT assay; type: cell-based; conditions: for IC50: Homo sapiens, HaCaT; for IC30: human, hacat; method in brief: as §2
[26] = Selectivity ratio of IC30/IC50 for human HaCaT cells to IC30/IC50 for human NCI-H460 cells; type: ADME, cell-based; conditions: HaCaT cells versus NCI-H460 cells
Method in brief: (§3)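 Fold threshold of 1.5 used to call selectivity to cancer cells, resistance, or selectivity to MDR cells.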

[27] = Selectivity ratio of IC30/IC50 for human HaCaT cells to IC30/IC50 for multidrug resistant human NCI-H460 cells; type: ADME, cell-based; conditions: HaCaT cells versus multidrug resistant NCI-H460 cells; method in brief: as §3
[28] = tested on: NCI-H460; test: Induction of superoxide anion generation in multidrug resistant human NCI-H460 cells at 25 uM after 72 hrs by DHE staining-based flow cytometric analysis relative to control; type: functional, cell-based
Method in brief: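 Seeded as for cell death (50,000 or 100,000 cells/well), treated 72 h at 25 µM, with CDDP 5 µM as control. Adherent cells trypsinized and loaded with 1 µM DHE for 30 min at 37 °C in the dark, then washed twice in PBS. Flow cytometry at ex 488/em 585 nm (FL2-H). Mean fluorescence intensity corrected for autofluorescence and compared with untreated control.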

[29] = tested on: Staphylococcus aureus; test: Antibacterial activity against Staphylococcus aureus ATCC 6538 by broth microdilution method; type: functional; method in brief: as §1
[30] = tested on: Bacillus spizizenii; test: Antibacterial activity against Bacillus subtilis ATCC 6633 by broth microdilution method; type: functional; method in brief: as §1
[31] = tested on: Micrococcus luteus; test: Antibacterial activity against Micrococcus luteus ATCC 10240 by broth microdilution method; type: functional; method in brief: as §1
[32] = tested on: NCI-H460; test: Selectivity ratio of IC30/IC50 for human NCI-H460 cells to IC30/IC50 for multidrug resistant human NCI-H460 cells; type: functional; method in brief: as §3

| Structure (SMILES) | MIC [1] | MIC [2] | MIC [4] | MIC [5] | MIC [6] | Activity [10] | Activity [11] | Activity [12] | Activity [13] | Activity [14] | Activity [15] | Activity [16] | IC30 [23] | IC50 [23] | IC30 [24] | IC50 [24] | IC50 [25] | IC30 [25] | selectivity ratio [26] | selectivity ratio [27] | other results |
| --- | --- | --- | --- | --- | --- | --- | --- | --- | --- | --- | --- | --- | --- | --- | --- | --- | --- | --- | --- | --- | --- |
| CCCCCCCCNC1=CC(=O)C(C(C)(C)C)=CC1=O | 4300 µM (≈ 1250 µg/mL) | 2150 µM (≈ 626 µg/mL) | 2150 µM (≈ 626 µg/mL) | 2150 µM (≈ 626 µg/mL) | 2150 µM (≈ 626 µg/mL) | 80.9% | 0.1% | 1.7% | 17.3% | 83.9% | 0.2% | 1.9% | 18 µM | 70 µM | 21 µM | 65 µM | > 100 µM | > 100 µM | ≤ 1.5 | ≤ 1.5 | MIC [3]: 4300 µM (≈ 1250 µg/mL); MIC [7]: 4300 µM (≈ 1250 µg/mL); MIC [8]: 4300 µM (≈ 1250 µg/mL); MIC [9]: 2150 µM (≈ 626 µg/mL); Activity [17]: 14%; viability at 72 h, 25 µM [18]: 93.8%; Activity [19]: 0%; Activity [20]: 0.5%; Activity [21]: 5.7%; MIC [22]: 4300 µM (≈ 1250 µg/mL); Activity [28]: inactive; MIC [29]: 4300 µM (≈ 1250 µg/mL); MIC [30]: 4300 µM (≈ 1250 µg/mL); MIC [31]: 2150 µM (≈ 626 µg/mL) |
| CC(C)(C)C1=CC(=O)C(NCc2ccccc2)=CC1=O | 2320 µM (≈ 626 µg/mL) | 2320 µM (≈ 626 µg/mL) | 2320 µM (≈ 626 µg/mL) | 4650 µM (≈ 1250 µg/mL) | 4650 µM (≈ 1250 µg/mL) | – | – | – | – | – | – | – | 13 µM | 19 µM | 5 µM | 15 µM | 28 µM | 12 µM | ≤ 1.5 | ≤ 1.5 | MIC [3]: 36 µM (≈ 9.7 µg/mL); MIC [22]: 4650 µM (≈ 1250 µg/mL); selectivity ratio [32]: <=1.5; MIC [29]: 72 µM (≈ 19.4 µg/mL); MIC [30]: 4650 µM (≈ 1250 µg/mL); MIC [31]: 18 µM (≈ 4.85 µg/mL) |
| CC1=CCC[C@H]2[C@](C)(CC3=CC(=O)C(NCCc4ccccc4)=CC3=O)[C@@H](C)CC[C@]12C | – | – | – | – | – | 92% | 0.3% | 0.5% | 7.2% | 94.9% | 0.4% | 0.6% | 75 µM | > 100 µM | 10 µM | 91 µM | > 100 µM | 76 µM | ≤ 1.5 | ≤ 1.5 | Activity [17]: 4.1%; viability at 72 h, 25 µM [18]: 89.5%; Activity [19]: 0.3%; Activity [20]: 1%; Activity [21]: 9.2%; selectivity ratio [32]: <=1.5; Activity [28]: inactive |
| CCCCNC1=CC(=O)C(C[C@]2(C)[C@@H](C)CC[C@]3(C)C(C)=CCC[C@@H]23)=CC1=O | – | – | – | – | – | – | – | – | – | – | – | – | 91 µM | > 100 µM | 24 µM | > 100 µM | > 100 µM | 86 µM | ≤ 1.5 | ≤ 1.5 | selectivity ratio [32]: <=1.5 |
| CC(C)(C)C1=CC(=O)C(NCCc2ccccc2)=CC1=O | 2210 µM (≈ 626 µg/mL) | 2210 µM (≈ 626 µg/mL) | 2210 µM (≈ 626 µg/mL) | 4420 µM (≈ 1250 µg/mL) | 2210 µM (≈ 626 µg/mL) | 80.8% | 0.8% | 5.4% | 13% | 81% | 1.3% | 3.6% | 17 µM | 35 µM | 11 µM | 33 µM | > 100 µM | > 100 µM | ≤ 1.5 | ≤ 1.5 | MIC [7]: 2210 µM (≈ 626 µg/mL); MIC [8]: 2210 µM (≈ 626 µg/mL); MIC [9]: 1110 µM (≈ 313 µg/mL); Activity [17]: 14.1%; viability at 72 h, 25 µM [18]: 89.2%; Activity [19]: 0.8%; Activity [20]: 1.7%; Activity [21]: 8.3%; MIC [22]: 2210 µM (≈ 626 µg/mL); Activity [28]: inactive; MIC [30]: 4420 µM (≈ 1250 µg/mL); MIC [31]: 4420 µM (≈ 1250 µg/mL) |
